The source made the active and inactive calls. No cut-off for these calls is given here.
Columns and labels:
[1] = tested on: Cynomolgus monkey; experiment: Toxicity in cynomolgus monkey assessed as change in systolic blood pressure at 30 mg/kg; format: organism-based, Macaca fascicularis; settings: in vivo
[2] = tested on: Rattus norvegicus; experiment: Antipain activity in tibial nerve transection surgery model of rat assessed as reduction of heat evoked activity at 3 to 10 mg/kg administered as iv bolus dose measured every 15 mins for 30 mins; format: functional, organism-based
How it was run: (§1)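 Rats had tibial nerve transection 2–3 weeks before recording. Under isoflurane anaesthesia (5% in O2) in a stereotaxic frame, body temperature was held at 37 °C and L4-5 spinal segments were exposed by laminectomy. After stable baseline responses, compound was given as an IV bolus, with effects assessed every 15 min for up to 30 min per dose. Treatment was randomised and blinded, and dry blood spots were taken for plasma exposure.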

[3] = tested on: Rattus norvegicus; experiment: Antipain activity in tibial nerve transection surgery model of rat assessed as reduction of noxious pinch evoked activity at 3 to 10 mg/kg administered as iv bolus dose measured every 15 mins for 30 mins; format: functional, organism-based; how it was run: as §1
[4] = tested on: Rattus norvegicus; experiment: Antipain activity in tibial nerve transection surgery model of rat assessed as reduction of mechanical punctate stimuli evoked activity at 3 to 10 mg/kg administered as iv bolus dose measured every 15 mins for 30 mins; format: functional, organism-based; how it was run: as §1
[5] = tested on: Cynomolgus monkey; experiment: Toxicity in cynomolgus monkey assessed as change in heart rate at 30 mg/kg; format: organism-based, Macaca fascicularis; settings: in vivo
[6] = tested on: Cynomolgus monkey; experiment: Toxicity in cynomolgus monkey assessed as change in diastolic blood pressure at 30 mg/kg; format: organism-based, Macaca fascicularis; settings: in vivo
[7] = tested on: Cynomolgus monkey; experiment: Toxicity in cynomolgus monkey assessed as change in left ventricular pressure parameters at 30 mg/kg; format: organism-based, Macaca fascicularis; settings: in vivo
[8] = tested on: Rattus norvegicus; experiment: Prodrug conversion in po dosed rat assessed as formation of N-(3-chloro-4-(trifluoromethoxy)benzyl)-3-fluoro-4-(N-thiazol-2-ylsulfamoyl)benzamide; format: ADME, organism-based; settings: in vivo
[9] = tested on: Cynomolgus monkey; experiment: Toxicity in cynomolgus monkey assessed as effect on ECG parameters at 30 mg/kg; format: organism-based, Macaca fascicularis; settings: in vivo
[10] = tested on: Rattus norvegicus; experiment: Antipain activity in tibial nerve transection surgery model of rat assessed as reduction of innocuous brush evoked activity at 3 to 10 mg/kg administered as iv bolus dose measured every 15 mins for 30 mins; format: functional, organism-based; how it was run: as §1

`O=C(NCc1ccc(OC(F)(F)F)c(Cl)c1)c1ccc(S(=O)(=O)/N=c2\sccn2COP(=O)(O)O)c(F)c1` was tested, and the Activity [1] was “Non-Toxic”, the Activity [2] was “inactive” and the Activity [3] was “Active”. For the same compound, the Activity [4] was “inactive”, the Activity [5] was “Non-Toxic” and the Activity [6] was “Non-Toxic”. For the same compound, the Activity [7] was “Non-Toxic”, the Drug metabolism [8] was “Metabolite_Detected” and the Activity [9] was “Non-Toxic”. The Activity [10] was “inactive”.
